CaV13 FRET inh = Primary screen for inhibitors of IQ motif and Ca2+-dependent inactivation inhibitor domain binding in CACNA1D, Förster resonance energy transfer in living cells, … | HEK cells, CFP/YFP FRET ICDI-IQ, plate reader, 10 min; percent FRET-ratio fall versus neutral wells | inhibition, % at 12.3 µM | 0.098% of 340,000 active;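 active = mean replicate inhibition of at least 30% and at least 1% of replicates passing that level; inconclusive = only one of the two criteria is met; inactive = neither criterion is met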
LANA-H2B inh = blocks KSHV LANA binding to histone H2A/H2B | Q9QR71 | cell-free LANA-H2A/H2B peptide, fluorescence polarization | inhibition, % (concentration not given with the values) | 0.6% of 320,000 active | AID 2629; in the data active = inhibition mostly above about 10%, no sharp cut-off; inactive = mostly below about 6.7%
HDAC3 inh = human HDAC3 inhibition; 0.15% of 320,000 active; recombinant HDAC3, fluorogenic peptide/trypsin coupled, fluorescence; O15379; inhibition, % at 8.3 µM; in the data active = inhibition above about 26%, passing the limit was not always enough; inconclusive = no clear call, values can overlap the other calls
Target sequence (O15379 whole entry, looked up): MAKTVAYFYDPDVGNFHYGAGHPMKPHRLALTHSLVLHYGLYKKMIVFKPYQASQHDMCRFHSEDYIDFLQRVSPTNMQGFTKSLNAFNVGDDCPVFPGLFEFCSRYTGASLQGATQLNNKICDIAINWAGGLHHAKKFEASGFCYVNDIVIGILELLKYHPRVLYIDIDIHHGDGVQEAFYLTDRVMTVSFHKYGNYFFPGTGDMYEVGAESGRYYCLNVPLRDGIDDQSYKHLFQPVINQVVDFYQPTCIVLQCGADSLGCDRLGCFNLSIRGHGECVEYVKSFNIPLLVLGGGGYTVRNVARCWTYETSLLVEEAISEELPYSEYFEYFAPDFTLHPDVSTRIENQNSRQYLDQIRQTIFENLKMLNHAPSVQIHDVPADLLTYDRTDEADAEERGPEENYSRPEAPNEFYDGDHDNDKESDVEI
RanGTP-Imp inh = disruptors of Ran-importin-beta complex formation – biochemical, FRET, CFP-Ran, YFP-importin-beta, homogeneous, primary screen; cell-free CFP-Ran/YFP-importin-beta FRET ratio; inhibition, % (concentration not given with the values); 1.1% of 300,000 active; AID 2216;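 active = more than half of the replicate wells show a fall in the fluorescence ratio signal beyond about 16%, limit read from the data, passing the limit was not always enough; inconclusive = exactly half of the replicate wells pass the set limit; inactive = fewer than half of replicates pass the limit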
Runt-CBFb FRET = blocks binding of human RUNX1 Runt domain to CBFb | Q01196+Q13951 | Cerulean-Runt/Venus-CBFb FRET ratio 530/480, 1 h | inhibition, % at 20 µM | AID 1496 | 0.46% of 220,000 active;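 active = inhibition over about 50% at 20 µM in the single-dose screen, limit read from the data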
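Measured by: fluorescence energy transfer, 422 nm excitation, 530/480 nm emission; Assay system: Cerulean-Runt domain; Medium: Tris pH 7.5 buffer with BSA; Measure: loss of energy transfer signal; Controls: 5 µM unlabeled CBFb as full-inhibition high control; Incubation: protein complex preformed 1 h, compound exposure 1 h, room temperature, dark.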
Runt-SMMHC FRET = inhibitors of human RUNX1 Runt domain binding to CBFb-SMMHC | AID 1434 | Cerulean-Runt/Venus-CBFb-SMMHC FRET ratio 530/480, 1 h | inhibition, % at 20 µM | 0.74% of 220,000 active;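 active = mean inhibition across duplicate retests at 20 µM reaching about 50%, limit read from the data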;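 note: inhibitors lower the FRET ratio by blocking Runt binding to CBFb-SMMHC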
YIC FRET counter = counter-screen YIC FRET for RanGTP-importin-beta inhibitors. Purified YIC probe, intramolecular FRET ratio YFP/CFP. IC50, µM. shares compounds with RanGTP-Imp inh. AID 435026. 40% of 1,000 active;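 active = fitted half-maximal inhibitory concentration no more than tenfold above the top dose tested; inconclusive = flat fit with 30 to 70% activity, or poor fit; inactive = half-maximal concentration beyond tenfold above the top dose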
Large screens that a line does not name were inactive (follow-up assays come after a bar, where shown). This is a sample that favours compounds with a hit; in the whole collection about 1.9% have one here.

CCOc1cc(C(=O)OCC(=O)Nc2cc(C)on2)ccc1OCC(C)C	none
NC(=O)[C@H]1CC2(CC(c3cccc(NC(=O)COc4ccc(Cl)cc4)c3)=NO2)CN1C(=O)[C@H]1CCC(=O)N1 (stereo not given in full)	none
COc1ccc(OC)c(NC(=O)CN2C(=O)C3(OCCCO3)c3ccccc32)c1	none (no result: LANA-H2B inh, HDAC3 inh)
O=C(CSCC(=O)NC1CC1)Nc1ccccc1	RanGTP-Imp inh 39.8 (no result: CaV13 FRET inh) | YIC FRET counter inactive
CCCNC(=O)C1(C)CCN(C(=O)c2ccccc2F)C1 (stereo not given)	none (no result: LANA-H2B inh, HDAC3 inh, RanGTP-Imp inh, Runt-CBFb FRET, Runt-SMMHC FRET)
COc1ccc(-c2c(C)c3ccc(O)cc3oc2=O)cc1	RanGTP-Imp inh 18.7 (no result: Runt-CBFb FRET, Runt-SMMHC FRET) | YIC FRET counter 22
CC(=O)N1c2ccc(S(=O)(=O)N3CCC(C(=O)Nc4cccc(Cl)c4)CC3)cc2CC1C (stereo not given)	RanGTP-Imp inh 25 (no result: Runt-CBFb FRET, Runt-SMMHC FRET) | YIC FRET counter inactive
Cc1ccc2cc(C#N)c(N3CCCN(C(=S)NCCCN(C)C)CC3)nc2c1	RanGTP-Imp inh 18.9 (no result: Runt-CBFb FRET, Runt-SMMHC FRET) | YIC FRET counter 25.1
Cc1ccc(Nc2nc(N)nc(CC#N)n2)cc1	RanGTP-Imp inh 25 | YIC FRET counter inactive
CCN(CC)c1ccc(/C=N/NC(=O)c2ccc3nc[nH]c3c2)c(O)c1	RanGTP-Imp inh 37.8, Runt-SMMHC FRET 61.7 (no result: CaV13 FRET inh) | YIC FRET counter 13.3
O=C(Nc1cccc(-c2cn3c(n2)SCC3)c1)c1ccc(Br)o1	none (no result: RanGTP-Imp inh)
COc1ccc2cc(CCN3C(=O)c4ccccc4C3=O)c(=O)[nH]c2c1	RanGTP-Imp inh 20 | YIC FRET counter inactive
Cc1ccc2cc(C#N)c(N3CCCN(C(=O)C4CCCO4)CC3)nc2c1 (stereo not given)	RanGTP-Imp inh 17.6 | YIC FRET counter 26.1
O=c1[nH]nc(-c2ccccc2)cc1-c1ccccc1	none (no result: Runt-CBFb FRET, Runt-SMMHC FRET)
CCOC(=O)[C@]12CCC=C1N(Cc1ccccc1)C(=O)[C@H](CC(=O)N1CCCCC1)C2	none (no result: LANA-H2B inh, HDAC3 inh, RanGTP-Imp inh, Runt-CBFb FRET, Runt-SMMHC FRET)
O=[N+]([O-])c1ccccc1Nc1c2ccccc2nc2ccccc12	none
CSc1nc(-c2ccco2)nn1C(=O)c1cccs1	HDAC3 inh inconclusive (no result: CaV13 FRET inh)
Cc1ccc(N2CC(c3nc4ccccc4n3C)CC2=O)cc1 (stereo not given)	none
O=C(Nc1nnc(Cc2ccccc2)s1)C1CCC1	none (no result: Runt-CBFb FRET, Runt-SMMHC FRET)
FC(F)(F)c1ccccc1-n1c(-c2ccco2)n[nH]c1=S	none (no result: Runt-CBFb FRET, Runt-SMMHC FRET)
CNC(=O)c1c(C)[nH]c(=S)c(C#N)c1-c1ccco1	RanGTP-Imp inh 31 | YIC FRET counter inactive
O=C(Nc1cccc(-c2nc3ccccc3s2)c1)c1cccs1	RanGTP-Imp inh 25.2 | YIC FRET counter inactive
O=C(Nc1ccc2[nH]c(=O)[nH]c2c1)c1ccc(Cl)c(Cl)c1	none
CCc1ccc(C2C3=C(CC(C)(C)CC3=O)Nc3c2c(=O)[nH]c2nc(C)nn32)cc1 (stereo not given)	RanGTP-Imp inh 40, Runt-CBFb FRET 62 (no result: Runt-SMMHC FRET) | YIC FRET counter 7.1
Cc1ccc(SCCNC(=O)c2ccccc2F)cc1	none (no result: Runt-CBFb FRET, Runt-SMMHC FRET)
O=C(CN1C2CCCC1CC(NC(=O)c1ccco1)C2)Nc1ccccc1C(F)(F)F (stereo not given)	RanGTP-Imp inh 17 | YIC FRET counter inactive
COc1cccc(CNC(=O)c2c(C)nn(-c3ccccc3)c2C)c1	none (no result: Runt-CBFb FRET, Runt-SMMHC FRET)
COC(=O)C1=CN(C2CC2)C=C(C(=O)OC)C1c1ccc(C(F)(F)F)cc1	HDAC3 inh inconclusive, RanGTP-Imp inh 26, Runt-CBFb FRET 80, Runt-SMMHC FRET 123 | YIC FRET counter 19
Cn1c2ccccc2c2c(=O)oc3ccccc3c21	none (no result: LANA-H2B inh, HDAC3 inh, RanGTP-Imp inh, Runt-CBFb FRET, Runt-SMMHC FRET)
CC(C)NC(=O)/C(C#N)=C/c1ccc(N(C)C)o1	RanGTP-Imp inh 40.8 | YIC FRET counter 6.38
COc1ccc(C(=O)NCCNc2nc3c(C)cccc3cc2C#N)cc1	RanGTP-Imp inh 36.2 (no result: Runt-CBFb FRET, Runt-SMMHC FRET) | YIC FRET counter 18.2
CCOC(=O)C1CCN(C(=O)c2cc(CN3C(=O)c4ccccc4C3=O)ccc2OCC)CC1	none (no result: Runt-CBFb FRET, Runt-SMMHC FRET)
Cc1nc(Nc2nc3c(c(=O)[nH]2)CCC3)nc2ccccc12	none (no result: CaV13 FRET inh, Runt-CBFb FRET, Runt-SMMHC FRET)
COc1cccc(-c2cc(C(F)(F)F)n3ncc(S(=O)(=O)c4ccccc4)c3n2)c1	RanGTP-Imp inh 35 | YIC FRET counter 43
